Test results taken from ChEMBL document CHEMBL1287652, “QSAR modeling, synthesis and bioassay of diverse leukemia RPMI-8226 cell line active agents” (2010).

What was measured:
Assay type in all cases: functional
[1] = Antitumor activity against human […] cells at 10 uM after 48 hrs by sulforhodamine B assay relative to control; conditions: values are per cent of control
Method in brief: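 NCI panel lines were grown in RPMI-1640 with 5% FBS and 2 mM L-glutamine and seeded at 5000–40,000 cells/well according to doubling time. After 24 h at 37 °C, 5% CO2, one dose from a DMSO stock was added for 48 h. Cells were TCA-fixed (10% final adherent, 16% suspension), SRB-stained and read at 515 nm. Percent growth is relative to untreated control.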

MOLT-4 = assay: Antitumor activity against human MOLT4 cells after 48 hrs by sulforhodamine B assay; conditions: MOLT-4, 48 h
Method in brief: (§1)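 Cells were cultured in RPMI-1640 (5% FBS, 2 mM L-glutamine), pre-incubated for 24 h with time-zero plates TCA-fixed, then exposed for 48 h to five serial dilutions. The SRB read-out at 515 nm used time-zero, control and test absorbances. GI50 solves [(Ti−Tz)/(C−Tz)]×100 = 50 (net protein increase). TGI is the concentration giving 100% growth inhibition.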

SR = assay: Antitumor activity against human SR cells after 48 hrs by sulforhodamine B assay; method in brief: as §1
[2] = Antitumor activity against human […] cells after 48 hrs by sulforhodamine B assay; conditions: RPMI-8226, 48 h; method in brief: as §1
EKVX = assay: Antitumor activity against human EKVX cells after 48 hrs by sulforhodamine B assay
Method in brief: (§2)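 Cells were grown in RPMI-1640 with 5% FBS and 2 mM L-glutamine, plated at 5000–40,000 cells/well, and preincubated for 24 h. A time-zero plate was TCA-fixed. Compounds were added from DMSO stock at five concentrations for 48 h at 37 °C. Cells were fixed with TCA (adherent 10%, suspension 16%) and stained with SRB, and A515 was read. GI50 and TGI were calculated from Tz, control and test absorbances.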

HOP-62 = assay: Antitumor activity against human HOP62 cells after 48 hrs by sulforhodamine B assay; conditions: HOP-62, 48 h; method in brief: as §2
HOP-92 = assay: Antitumor activity against human HOP92 cells after 48 hrs by sulforhodamine B assay; conditions: HOP-92, 48 h; method in brief: as §2
NCI-H226 = assay: Antitumor activity against human NCI-H226 cells after 48 hrs by sulforhodamine B assay; conditions: NCI-H226, 48 h; method in brief: as §1
NCI-H460 = assay: Antitumor activity against human NCI-H460 cells after 48 hrs by sulforhodamine B assay; conditions: NCI-H460, 48 h; method in brief: as §1
KM12 = assay: Antitumor activity against human KM12 cells after 48 hrs by sulforhodamine B assay; conditions: KM12, 48 h; method in brief: as §2
SW-620 = assay: Antitumor activity against human SW620 cells after 48 hrs by sulforhodamine B assay; conditions: SW-620, 48 h
Method in brief: (§3)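 Cells grown in RPMI-1640 with 5% FBS and 2 mM glutamine, plated and preincubated 24 h; time-zero plates TCA-fixed. Five-level serial dilutions added, 48 h at 37 °C. TCA fixation, SRB staining, absorbance 515 nm. GI50 derived from [(Ti−Tz)/(C−Tz)]×100 = 50; TGI is concentration giving 100% growth inhibition.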

SF-295 = assay: Antitumor activity against human SF295 cells after 48 hrs by sulforhodamine B assay; conditions: SF-295, 48 h; method in brief: as §1
SF-539 = assay: Antitumor activity against human SF539 cells after 48 hrs by sulforhodamine B assay; conditions: SF-539, 48 h; method in brief: as §1
SNB-19 = assay: Antitumor activity against human SNB19 cells after 48 hrs by sulforhodamine B assay; conditions: SNB-19, 48 h; method in brief: as §1
SNB-75 = assay: Antitumor activity against human SNB75 cells after 48 hrs by sulforhodamine B assay; conditions: SNB-75, 48 h; method in brief: as §1
U-251 = assay: Antitumor activity against human U251 cells after 48 hrs by sulforhodamine B assay; conditions: U-251, 48 h; method in brief: as §3
MDA-MB-435 = assay: Antitumor activity against human MDA-MB-435 cells after 48 hrs by sulforhodamine B assay; conditions: MDA-MB-435, 48 h; method in brief: as §2
SK-MEL-2 = assay: Antitumor activity against human SK-MEL-2 cells after 48 hrs by sulforhodamine B assay; conditions: SK-MEL-2, 48 h; method in brief: as §1
UACC-62 = assay: Antitumor activity against human UACC62 cells after 48 hrs by sulforhodamine B assay; conditions: UACC-62, 48 h; method in brief: as §3
IGROV-1 = assay: Antitumor activity against human IGROV1 cells after 48 hrs by sulforhodamine B assay; conditions: IGROV-1, 48 h; method in brief: as §2
OVCAR-3 = assay: Antitumor activity against human OVCAR-3 cells after 48 hrs by sulforhodamine B assay; conditions: OVCAR-3, 48 h; method in brief: as §1
OVCAR-4 = assay: Antitumor activity against human OVCAR4 cells after 48 hrs by sulforhodamine B assay; conditions: OVCAR-4, 48 h; method in brief: as §1
OVCAR-5 = assay: Antitumor activity against human OVCAR5 cells after 48 hrs by sulforhodamine B assay; conditions: OVCAR-5, 48 h; method in brief: as §1
SK-OV-3 = assay: Antitumor activity against human SKOV3 cells after 48 hrs by sulforhodamine B assay; conditions: SK-OV-3, 48 h; method in brief: as §1
786-0 = assay: Antitumor activity against human 786-0 cells after 48 hrs by sulforhodamine B assay; conditions: 786-0, 48 h; method in brief: as §2
ACHN = assay: Antitumor activity against human ACHN cells after 48 hrs by sulforhodamine B assay; method in brief: as §2
SN12C = assay: Antitumor activity against human SN12C cells after 48 hrs by sulforhodamine B assay; method in brief: as §1
UO-31 = assay: Antitumor activity against human UO31 cells after 48 hrs by sulforhodamine B assay; conditions: UO-31, 48 h; method in brief: as §3
PC-3 = assay: Antitumor activity against human PC3 cells after 48 hrs by sulforhodamine B assay; conditions: PC-3, 48 h; method in brief: as §1
DU-145 = assay: Antitumor activity against human DU145 cells after 48 hrs by sulforhodamine B assay; conditions: DU-145, 48 h; method in brief: as §2
[3] = Antitumor activity against human Hs 578T cells after 48 hrs by sulforhodamine B assay; method in brief: as §2
K562 = assay: Antitumor activity against human K562 cells after 48 hrs by sulforhodamine B assay; conditions: K562, 48 h; method in brief: as §2

## COc1ccc(NC(=O)Nc2ccccc2OCCCOc2ccccc2NC(=O)Nc2ccc(OC)cc2)cc1
[1]
  growth, % of control at 10 µM: 77%
MOLT-4
  GI50: 17.7 µM
  TGI: 36.6 µM
SR
  GI50: 0.2 µM
  TGI: 4 µM
[2]
  GI50: 58.3 µM
  TGI: > 100 µM
EKVX
  GI50: 10.5 µM
  TGI: > 100 µM
HOP-62
  GI50: 3.3 µM
  TGI: 9.4 µM
HOP-92
  GI50: 2.7 µM
  TGI: 8.6 µM
NCI-H226
  GI50: > 100 µM
  TGI: > 100 µM
NCI-H460
  GI50: > 100 µM
  TGI: > 100 µM
KM12
  GI50: > 100 µM
  TGI: > 100 µM
SW-620
  GI50: > 100 µM
  TGI: > 100 µM
SF-295
  GI50: 29.9 µM
  TGI: > 100 µM
SF-539
  GI50: 3.4 µM
  TGI: > 100 µM
SNB-19
  GI50: 4.3 µM
  TGI: 26.1 µM
SNB-75
  GI50: 1.5 µM
  TGI: 5.3 µM
U-251
  GI50: 3.7 µM
  TGI: 28.8 µM
MDA-MB-435
  GI50: > 100 µM
  TGI: > 100 µM
SK-MEL-2
  GI50: > 100 µM
  TGI: > 100 µM
UACC-62
  GI50: > 100 µM
  TGI: > 100 µM
IGROV-1
  GI50: > 100 µM
  TGI: > 100 µM
OVCAR-3
  GI50: > 100 µM
  TGI: > 100 µM
OVCAR-4
  GI50: > 100 µM
  TGI: > 100 µM
OVCAR-5
  GI50: > 100 µM
  TGI: > 100 µM
SK-OV-3
  GI50: 5 µM
  TGI: > 100 µM
786-0
  TGI: > 100 µM
ACHN
  GI50: > 100 µM
  TGI: > 100 µM
SN12C
  GI50: > 100 µM
  TGI: > 100 µM
UO-31
  GI50: > 100 µM
  TGI: > 100 µM
PC-3
  GI50: > 100 µM
  TGI: > 100 µM
DU-145
  GI50: > 100 µM
  TGI: > 100 µM
[3]
  GI50: > 100 µM
  TGI: > 100 µM
K562
  GI50: 31.7 µM
  TGI: > 100 µM
